This is an account of results in PMC3530835 (Journal of medicinal chemistry, 2012).

Structures are written as SMILES. ≈ marks a conversion by molar mass, not a printed value.

Data set [1] addresses T1, PfGluPho (PfG6PD) (Plasmodium falciparum, UniProt Q8IKU0).
T1 sequence (Q8IKU0 1-910): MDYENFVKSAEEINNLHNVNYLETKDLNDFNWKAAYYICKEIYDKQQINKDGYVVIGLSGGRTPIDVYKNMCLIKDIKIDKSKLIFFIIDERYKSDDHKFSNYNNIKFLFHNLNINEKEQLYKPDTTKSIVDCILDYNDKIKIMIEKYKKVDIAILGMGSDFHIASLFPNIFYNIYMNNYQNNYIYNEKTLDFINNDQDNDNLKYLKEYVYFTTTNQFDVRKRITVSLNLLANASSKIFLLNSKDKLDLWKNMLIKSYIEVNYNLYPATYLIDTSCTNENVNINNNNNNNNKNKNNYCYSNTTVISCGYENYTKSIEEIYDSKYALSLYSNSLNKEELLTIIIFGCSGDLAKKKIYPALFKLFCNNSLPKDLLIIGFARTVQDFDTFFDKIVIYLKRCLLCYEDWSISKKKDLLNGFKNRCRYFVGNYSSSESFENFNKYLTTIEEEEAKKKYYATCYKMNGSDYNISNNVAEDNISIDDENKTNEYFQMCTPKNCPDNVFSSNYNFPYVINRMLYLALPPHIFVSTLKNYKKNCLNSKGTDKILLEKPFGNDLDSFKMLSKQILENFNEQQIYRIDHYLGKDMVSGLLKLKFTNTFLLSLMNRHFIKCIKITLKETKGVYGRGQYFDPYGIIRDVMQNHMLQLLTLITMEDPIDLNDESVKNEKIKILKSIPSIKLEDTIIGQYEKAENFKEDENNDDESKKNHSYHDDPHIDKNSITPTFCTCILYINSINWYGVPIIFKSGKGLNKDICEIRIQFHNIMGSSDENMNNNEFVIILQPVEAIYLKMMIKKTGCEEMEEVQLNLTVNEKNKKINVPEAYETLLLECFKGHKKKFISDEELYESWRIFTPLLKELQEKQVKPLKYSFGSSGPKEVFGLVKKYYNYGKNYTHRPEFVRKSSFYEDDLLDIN
In words: PfGluPho primary dose response assay, resazurin/diaphorase-coupled. In kind it is biochemical. As to conditions: for Decrease in potency relative to 5a: vs. 5a, Table 2. In general terms: The colour change of resazurin is a common sign of viable cells or microbes.

Data set [2] deals with T1, PfGluPho (PfG6PD). In words: Orthogonal PfGluPho assay, direct detection of NADPH. In kind it is biochemical. The following applies: Potency PfG6PD NADPH Kinetic.
Data set [3] deals with hG6PD (Homo sapiens, UniProt P11413). In words: hG6PD counter screen. In kind it is biochemical. The following applies: Figure 3. For orientation: The purpose of a counterscreen is to sort out artefacts and off-target activity.
The nature of data set [4]: Chemical stability. The following applies: 10 μM, 1% DMSO, 5 equivalents of GSH, PBS pH 7.4, 23 °C, duration of the study. In kind it is physicochemical.
Data set [5] is described as follows: Aqueous solubility. In kind it is physicochemical.
In data set [6] the target is PfGluPho (Plasmodium falciparum, UniProt Q8IKU0). In words: Mechanism of inhibition. In kind it is biochemical. In a few lines:
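Test compound, titrated in DMSO, and G6P or NADP+ varied together. Substrate solution final: 3.3 mM MgCl2, 1 mM TCEP, 0.05 M Tris, plus 5 μM NADP+ (G6P titration) or 25 μM G6P (NADP+ titration). Reaction started with PfGluPho (final 0.2 μg/mL) in 0.005% Tween 20. NADPH fluorescence (ex340/em460) monitored over 10 min; initial slopes taken.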

Data set [7] deals with P. falciparum. In words: P. falciparum in culture. In kind it is cell-based. As to conditions: Plasmodium falciparum, read-out: IC50 against P. falciparum in culture. Put shortly:
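Chloroquine-sensitive 3D7 and chloroquine-resistant Dd2 blood-stage strains. Infected RBCs seeded at 0.25% parasitemia (>70% rings) and 1.25% hematocrit in hypoxanthine-free medium, with varying test compound concentrations and a chloroquine control. Incubated 72 hours. Growth was read as 3H-hypoxanthine incorporation, and IC50 was derived by non-linear regression.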

[8] abbreviates: PfG6PD IC50, Table 3, necessity of styryl moiety.
Setting [9] is: Potency PfG6PD Primary Assay, Table 5, Ave. ± S.E.M.
The mark [10] stands for this setting: Potency PfG6PD Primary Assay, Table 6, Ave. ± S.E.M.

Sequence of hG6PD (P11413 whole entry): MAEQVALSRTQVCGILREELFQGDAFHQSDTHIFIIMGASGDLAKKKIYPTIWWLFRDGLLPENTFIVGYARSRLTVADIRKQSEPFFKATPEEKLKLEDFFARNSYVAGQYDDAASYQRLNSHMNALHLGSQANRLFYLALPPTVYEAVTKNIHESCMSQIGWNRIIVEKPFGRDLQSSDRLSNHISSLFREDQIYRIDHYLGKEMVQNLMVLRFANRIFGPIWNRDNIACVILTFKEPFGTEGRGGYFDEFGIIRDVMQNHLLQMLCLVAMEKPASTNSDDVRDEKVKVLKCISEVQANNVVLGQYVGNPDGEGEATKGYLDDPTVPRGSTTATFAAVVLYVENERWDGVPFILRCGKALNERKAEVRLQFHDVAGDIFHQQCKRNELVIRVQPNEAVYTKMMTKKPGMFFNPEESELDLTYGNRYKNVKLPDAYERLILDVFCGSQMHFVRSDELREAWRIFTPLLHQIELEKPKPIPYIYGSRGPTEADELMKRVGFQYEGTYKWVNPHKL

Take `CCN1CCCC1CNC(=O)c1ccc2c(c1)NC(=O)CS2` (stereo not drawn) [Compound 3d]: the “PfG6PD activity (in words)” value in data set [1] is “complete loss of activity”. Moreover, in data set [1] (setting [8]), the concentration for half-maximal inhibition (IC50) – broadly, the concentration that gives 50% inhibition – is > 80 µM.
Take `COc1ccc(/C=C2\Sc3ccc(C(=O)NCCN(C)C)cc3NC2=O)cc1` [Compound 19]: the 50% inhibitory concentration (IC50) in data set [2] (Table 5) and in data set [1] (setting [9]) was > 80 µM each time.
Regarding `COc1ccc(/C=C2\Sc3ccc(C(=O)NCCN4CCCC4)cc3NC2=O)cc1` [Compound 30], the concentration for half-maximal inhibition (IC50) in data set [2] (Table 6) is > 80 µM.
As to `CCN1CCCC1CNC(=O)c1ccc2c(c1)NC(=O)C(Cc1ccccc1F)S2` (stereo not drawn) [Compound 10], in data set [1], the “PfG6PD activity (in words)” value is listed as “complete loss of activity”. In addition, the half-maximal inhibitory concentration (IC50) in data set [1] (setting [8]) was > 80 µM.
For `O=C1Nc2cc(C(=O)NCCN3CCOCC3)ccc2S/C1=C\c1ccccc1F` [Compound 34], the half-maximal inhibitory concentration (IC50) in data set [2] (Table 6) and in data set [1] (setting [10]) was > 80 µM in each case.
In the case of `O=C1Nc2cc(C(=O)NCc3ccccc3)ccc2S/C1=C\c1ccccc1F` [Compound 41], the IC50 in data set [2] (Table 6) and in data set [1] (setting [10]) was > 80 µM in each case.
In the case of `O=C1Nc2cc(C(=O)NCCN3CCCCCC3)ccc2S/C1=C\c1ccccc1Cl` [Compound 36], in data set [2] (Table 6), the IC50 was > 80 µM.
For `CC(C)(C)OC(=O)N1CCCC1CNC(=O)c1ccc2c(c1)NC(=O)/C(=C/c1ccccc1F)S2` (stereo not drawn) [Compound 14], the “PfG6PD activity (in words)” value in data set [1] was “inactive”. In data set [1] (Potency PfG6PD Primary Assay, Table 4, Ave. ± S.E.M.), the 50% inhibitory concentration (IC50) is > 80 µM.
`CCCN(CCC)CCNC(=O)c1ccc2c(c1)NC(=O)/C(=C/c1ccccc1)S2` [Compound 26]: in data set [1] (setting [9]), the IC50 was > 80 µM.
`CCN1CCCC1CNC(=O)c1ccc2c(c1)NC(=O)/C(=C/c1ccccc1C)S2` (stereo not drawn) [Compound 5c]: in data set [1], the “Decrease in potency relative to 5a” value stood at 3 fold.
Regarding `COc1ccc(/C=C2\Sc3ccc(C(=O)NCCN4CCCCCC4)cc3NC2=O)cc1` [Compound 38], the IC50 in data set [2] (Table 6) and in data set [1] (setting [10]) was > 80 µM in each case.
Regarding `CCCN(CCC)CCNC(=O)c1ccc2c(c1)NC(=O)/C(=C/c1ccc(C)cc1)S2` [Compound 27], the IC50 in data set [1] (setting [9]) was > 80 µM.
In the case of `O=C1Nc2cc(C(=O)NCCN3CCCC3)ccc2S/C1=C\c1ccccc1Cl` [Compound 31], the concentration for half-maximal inhibition (IC50) in data set [2] (Table 6) is > 80 µM.
Consider `CCN1CCCC1CNC(=O)c1ccc2c(c1)NC(=O)/C(=C/c1ccccc1OC)S2` (stereo not drawn) [Compound 5d], for which the “Decrease in potency relative to 5a” value in data set [1] was determined as 5 fold.
Regarding `CN(C)c1ccccc1CNC(=O)c1ccc2c(c1)NC(=O)/C(=C/c1ccccc1F)S2` [Compound 42], the 50% inhibitory concentration (IC50) in data set [1] (setting [10]) was > 80 µM.
As to `CCN1CCC[C@@H]1CNC(=O)c1ccc2c(c1)NC(=O)/C(=C/c1ccccc1F)S2` [Compound 11, (R,Z)-N-((1-ethylpyrrolidin-2-yl)methyl)-2-(2-fluorobenzylidene)-3-oxo-3,4-dihydro-2H-benzo[b][1,4]thiazine-6-carboxamide], the “Selectivity for PfGluPho over hG6PD (in words)” value in data set [3] is listed as “selective”. Also, the “Reactivity with GSH (in words)” value in data set [4] is “remained intact”. The solubility (usually how much of the substance goes into solution per volume) in data set [5] (1x PBS, pH 7.4) is 71 µg/mL (≈ 167 µM); in data set [5] (pION's buffer, pH 5) it was > 126 µg/mL; in data set [5] (pION's buffer, pH 6.2) it was > 126 µg/mL; in data set [5] (pION's buffer, pH 7.4), 29.4 µg/mL (≈ 69.1 µM). Besides, in data set [1] (11 vs. 12, Table 4), the “Preference for the R-enantiomer versus the S-enantiomer” value is reported as 8 fold. In data set [6] (G6P titration), the “Type of inhibition vs. G6P” value is listed as “competing with the substrate”. Also, the “Type of inhibition vs. NADP+” value in data set [6] (NADP+ titration) was “mixed-type inhibition”. In addition, in data set [7], the 50% inhibitory concentration (IC50) worked out at 2.6 µM.
Regarding `COc1cccc(/C=C2\Sc3ccc(C(=O)NCCN4CCCCCC4)cc3NC2=O)c1` [Compound 37], in data set [1] (setting [10]), the IC50 is > 80 µM.
